# This is a sample that favours compounds with a hit; in the whole collection about 2.7% have one here.
# pPAFAH FP inh = pPAFAH enzyme inhibitors, primary screen, biochemical, fluorescence polarization, human | recombinant pPAFAH, FP-rhodamine probe fluorescence polarization | Platelet-activating factor acetylhydrolase (Homo sapiens), Q13093 | hit rate 1.5% among 330,000 | inhibition, % at 3.39 µM;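 active means inhibition above the mean inhibition across the screen plus 3 SD, cut at about 25% in these data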;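 further: inhibitors block binding of the rhodamine activity-based probe so polarization drops; 0% = enzyme with DMSO and 100% = wells lacking pPAFAH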
# Target sequence (Q13093 whole entry, looked up): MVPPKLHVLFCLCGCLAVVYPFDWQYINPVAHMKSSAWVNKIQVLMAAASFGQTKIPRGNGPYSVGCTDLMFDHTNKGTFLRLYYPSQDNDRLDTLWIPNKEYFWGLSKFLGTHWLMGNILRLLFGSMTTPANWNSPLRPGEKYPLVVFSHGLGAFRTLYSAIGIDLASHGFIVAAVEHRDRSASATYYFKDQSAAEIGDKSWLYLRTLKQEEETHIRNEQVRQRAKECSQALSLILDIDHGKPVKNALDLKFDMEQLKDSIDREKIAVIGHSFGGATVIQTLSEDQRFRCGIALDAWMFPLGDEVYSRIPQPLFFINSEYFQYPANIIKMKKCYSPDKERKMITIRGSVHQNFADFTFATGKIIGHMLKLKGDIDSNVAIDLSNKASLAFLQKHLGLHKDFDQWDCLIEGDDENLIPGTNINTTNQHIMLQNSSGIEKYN
# ARFGAP1 inh = inhibitors of rat ARFGAP1 GAP activity, primary screen, biochemical, fluorescence polarization, GDP tracer; hit rate 0.26% among 360,000; ADP-ribosylation factor GTPase-activating protein 1 (Rattus norvegicus), Q62848; AID 651572, 2012; Arfgap1-stimulated ARF1 GTP hydrolysis, GDP FP detection; inhibition, % at 16.5 µM;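 active means inhibition above a per-plate limit, mean inhibition of low control wells plus 3 SD, cut at about 25% in these data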;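 further: 0% = DMSO wells with enzyme and 100% = wells lacking Arfgap1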
#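 Assay system: Rat Arfgap1 GAP domain (His6, aa 1-136), purified enzyme | Buffer or medium: HEPES 25 mM pH 7.5, NaCl 150 mM, MgCl2, DTT | Schedule: GTP hydrolysis reaction 2 h at 25 °C | Signal: FP of antibody-bound GDP Alexa 633 tracer, ex 620/em 688 nm | Measure: Percent inhibition of Arfgap1-stimulated GTP hydrolysis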
# PAFAH1B2 inh = PAFAH1B2 enzyme inhibitors, primary screen, biochemical, fluorescence polarization, human; hit rate 1.2% among 340,000; inhibition, % at 3.39 µM; Platelet-activating factor acetylhydrolase IB subunit alpha2 (Homo sapiens), P68402; recombinant PAFAH1B2, FP-rhodamine activity probe;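 active means inhibition above the mean of all tested compounds plus 3 SD, cut at about 24% in these data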;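 further: 0% = enzyme with DMSO and 100% = wells lacking PAFAH1B2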
# Target sequence (P68402 whole entry, looked up): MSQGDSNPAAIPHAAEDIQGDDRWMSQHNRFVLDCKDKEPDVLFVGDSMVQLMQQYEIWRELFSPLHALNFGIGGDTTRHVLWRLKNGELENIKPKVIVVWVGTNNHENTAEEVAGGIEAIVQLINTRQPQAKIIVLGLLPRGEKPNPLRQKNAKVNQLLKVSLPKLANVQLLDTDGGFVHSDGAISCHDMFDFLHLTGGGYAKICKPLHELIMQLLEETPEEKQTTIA
# PAFAH1B3 inh = PAFAH1B3 enzyme inhibitors, primary screen, biochemical, fluorescence polarization, human | recombinant PAFAH1B3, FP-rhodamine probe | hit rate 0.28% among 340,000 | Platelet-activating factor acetylhydrolase IB subunit alpha1 (Homo sapiens), Q15102 | inhibition, % at 3.39 µM;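 active means inhibition above the screen-wide average of all tested compounds plus 3 SD, cut at about 25% in these data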;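 further: 0% = enzyme with DMSO only and 100% = wells lacking PAFAH1B3 protein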
# PAFAH2 FP inh = PAFAH2 enzyme inhibitors, primary screen, biochemical, fluorescence polarization, human. Platelet-activating factor acetylhydrolase 2, cytoplasmic (Homo sapiens), Q99487. recombinant PAFAH2, FP-rhodamine activity probe. inhibition, % at 3.39 µM. hit rate 0.99% among 340,000. AID 492956, 2010;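 active means inhibition above the mean over all tested compounds plus 3 SD, cut at about 30% in these data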;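 further: inhibitors block probe labeling of enzyme so polarization drops; 0% = enzyme with DMSO and 100% = wells lacking PAFAH2 protein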
# ASAP1 inh = inhibitors of human ASAP1 ArfGAP activity, primary screen, biochemical, fluorescence polarization | Arf-GAP with SH3 domain, ANK repeat and PH domain-containing protein 1 (Homo sapiens), … | ASAP1-stimulated ARF1 GTP hydrolysis, GDP FP detection | inhibition, % at 16.5 µM | hit rate 0.19% among 360,000 | AID 624377, 2012; in the data active means inhibition above about 25%;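 further: 0% = vehicle with enzyme and substrate and 100% = no enzyme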
# The depositor's hits bear a star; · = no result shown.
SMILES,pPAFAH FP inh,ARFGAP1 inh,PAFAH1B2 inh,PAFAH1B3 inh,PAFAH2 FP inh,ASAP1 inh
O=C(Cc1ccc(Cl)cc1)NNC(=O)C(=O)NC1CCCCC1,5,-5,27*,2,7,-6
O=C(O)c1ccc2c(c1)C1C=CCC1C(c1cc3c(cc1Br)OCO3)N2 (stereo not drawn),8,7,-1,3,9,-8
O=C(COc1ccc(Cl)cc1)NNC(=O)C(=O)N1CCCCC1,5,-2,31*,0,1,-1
Cc1cc(=O)[nH]c(N/N=C/c2cc(C)n(-c3ccccc3)c2C)n1,31*,-10,2,-2,1,-9
O=[N+]([O-])c1ccc(O)c(/C=N/NC(=S)Nc2ccc(Cl)cc2Cl)c1,18,-11,42*,23,45*,4
CC(C)(C)n1nc(C2CC2)c(Br)c1NC(=O)c1ccccc1Cl,·,4,·,·,·,3
CCc1cc2c(=O)c(-c3cscn3)coc2c(CN(C)C)c1O,27*,0,4,4,11,10
CC1(C(=O)NCc2ccc(C(F)(F)F)cc2)CCN1C1Cc2ccccc2C1 (stereo not drawn),·,-20,·,·,·,7
O=C(Oc1cccc(Oc2ccccc2)c1)N1CCOCC1,25*,1,5,6,5,-5
CCCOC(=O)c1ccc(Oc2cn[nH]c2-c2ccc(O)cc2O)cc1,12,0,-1,10,-6,-9
COC(=O)c1cc2c(c3c4ccccc4n(S(C)(=O)=O)c13)C(=O)N(Cc1ccccc1)C2,·,7,·,·,·,10
O=C(O)c1ccc(NS(=O)(=O)c2ccc3c(c2)C2C=CCC2C(c2ccccc2F)N3)cc1 (stereo not drawn),·,-24,17,42*,41*,-7
COc1ccc(C(NC(=O)/C=C/c2ccco2)c2ccc(OC)cc2)cc1,27*,8,0,0,4,6
CCN=C1NC(CCc2ccccc2)C(C(=O)OC)=C(C)N1Cc1ccccc1C(F)(F)F (stereo not drawn),·,-2,·,·,·,-4
O=[N+]([O-])c1cc(C2Nc3cccc4cccc(c34)N2)ccc1Cl,0,14,37*,13,8,-7
O=C(CCc1ccc(S(=O)(=O)N2CCOCC2)cc1)OCc1nc2ccccc2s1,6,7,2,6,-6,1
NC(=S)n1[nH]c(-c2ccc([N+](=O)[O-])cc2)c(N=Nc2ccc(Cl)cc2)c1=O,·,·,9,9,41*,·
CCn1c(CNC(=O)COc2ccc(C(C)C)cc2)nnc1SCC(=O)Nc1ccccc1F,3,-6,6,5,5,9
N#CC1=C(S)N(c2ccccc2)C(c2ccc(-c3cc(Cl)ccc3Cl)o2)NC1=O (stereo not drawn),36*,-15,7,5,-2,-3
CCCCCCCCN1C(=O)[C@H](CC(=O)N2CCSCC2)C[C@@]2(C(=O)OCC)CCCC=C12,·,6,·,·,·,4
CC1CCCN(S(=O)(=O)c2ccc(C(=O)NC(C)c3ccccc3)cc2)C1 (stereo not drawn),·,7,1,-4,4,-10
COc1ccccc1NC(=O)C1CCN(C(=O)NCc2ccccc2)CC1,32*,-7,5,8,6,-11
CNC(=O)COC(=O)c1ccc(NC(=O)CC#N)cc1,-3,-7,3,10,4,4
O=c1cc(SCc2ccccc2)nc[nH]1,·,-2,5,8,-1,-12
N#C/C(=C\c1cc(Cl)c(OCc2ccc(Cl)cc2)c(Cl)c1)C(N)=O,10,·,·,·,·,·
SMILES,pPAFAH FP inh,ARFGAP1 inh,PAFAH1B2 inh,PAFAH1B3 inh,PAFAH2 FP inh,ASAP1 inh
Oc1ccc(C=Nc2ccc(N3CCOCC3)cc2)c(O)c1,26*,-8,9,2,14,-11
Cc1cc(C=O)c(C)n1-c1cccc(C(=O)O)c1,10,4,10,5,17,5
O=C(O)Cc1ccc(-c2ccccc2-c2ccccc2)cc1,29*,-5,80*,4,-7,8
C/C(=N/NS(=O)(=O)c1ccc(C)cc1)c1cccc(NC(=O)c2cccc(Cl)c2)c1,11,6,-2,2,1,24
Cc1nc2c(C(=O)NCCC(C)C)c[nH]n2c(=O)c1Cc1ccccc1F,31*,-7,6,19,6,0
CN(C(=O)COC(=O)c1cc(-c2ccccc2Cl)nc2ccccc12)C1CCS(=O)(=O)C1 (stereo not drawn),27*,4,0,4,-1,1
O=S(=O)(c1ccc(Cl)cc1)N1CCC2(CC1)CO2,-2,21,28*,11,-6,3
COc1cc(C=C2C(=O)c3ccccc3C2=O)cc(OC)c1,0,-3,-3,2,16,-2
CC(C)C(C(=O)NCC1CCCO1)N(Cc1ccco1)C(=O)CNS(=O)(=O)c1ccc(F)cc1 (stereo not drawn),34*,2,2,7,22,11
CS(=O)(=O)N1CC(C(=O)O)Oc2ccc(CC(=O)O)cc21 (stereo not drawn),0,-8,1,3,1,-7
COC(=O)C1=C(C)N(Cc2ccc(Br)cc2)C(=S)NC1c1cccc(OC)c1 (stereo not drawn),·,4,·,·,·,6
O=C(CSc1nc2ccccc2s1)NCc1cc([N+](=O)[O-])ccc1O,11,-2,29*,1,6,1
Cc1cc(NS(=O)(=O)c2ccc(NC(=O)C(C)Oc3ccc(Cl)cc3)cc2)no1 (stereo not drawn),-5,-7,30*,5,0,-1
Cc1nc(NS(=O)(=O)c2ccccc2)sc1NC(=O)Nc1ccc(Cl)cc1,34*,-4,4,8,5,5
Cc1ccnc(NCc2ccc(Br)cc2)c1,8,-9,27*,9,3,5
COc1ccc(NS(=O)(=O)c2cccc(C(=O)NNC(=O)c3cc(S(N)(=O)=O)ccc3OC)c2)cc1,25*,0,-1,-3,0,5
COC(=O)C1=C(C)N(C)C(=NCc2ccc3c(c2)OCO3)NC1c1ccc(Cl)cc1 (stereo not drawn),·,-4,·,·,·,3
COc1ccc(CCC2(C)OCC(CCCCO)O2)cc1 (stereo not drawn),·,-5,6,-6,-3,-10
N/C(=N\OC(=O)c1ccc(F)cc1)c1ccccc1,2,-17,4,6,5,3
COC(=O)c1ccsc1NS(C)(=O)=O,·,-7,·,·,·,6
